pIC50, pKi: −log10 of the molar value.
How the values were obtained:
[1] = target: T1, Adenosine receptor A2b (Rattus norvegicus, UniProt P29276); assay: Displacement of [3H]PSB-603 from rat adenosine receptor A2B expressed in CHO cell membranes incubated for 75 mins by radioligand competition assay; set-up: species or system Cell membrane
T1 sequence (P29276 whole entry): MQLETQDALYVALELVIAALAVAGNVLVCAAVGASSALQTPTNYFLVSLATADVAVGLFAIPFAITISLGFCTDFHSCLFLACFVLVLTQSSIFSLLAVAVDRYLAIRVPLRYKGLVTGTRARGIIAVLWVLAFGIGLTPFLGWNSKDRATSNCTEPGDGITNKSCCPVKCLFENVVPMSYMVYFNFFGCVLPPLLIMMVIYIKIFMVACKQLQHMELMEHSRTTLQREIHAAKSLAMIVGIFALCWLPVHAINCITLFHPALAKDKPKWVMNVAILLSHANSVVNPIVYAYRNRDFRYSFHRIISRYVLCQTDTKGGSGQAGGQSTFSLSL
Procedure, shortened: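 CHO membranes expressing human or rat A2B, [3H]PSB-603 0.3 nM. Nonspecific binding defined by 10 µM DPCPX. Preincubated 20 min with adenosine deaminase, then 75 min at rt in Tris-HCl pH 7.4 with 2.5% DMSO. Filters washed with ice-cold 50 mM Tris-HCl containing 0.1% BSA; scintillation counting.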

[2] = target: T2, Adenosine receptor A1 (Rattus norvegicus, UniProt P25099); assay: Displacement of [3H]CCPA from rat adenosine receptor A1 by radioligand competition assay
T2 sequence (P25099 whole entry): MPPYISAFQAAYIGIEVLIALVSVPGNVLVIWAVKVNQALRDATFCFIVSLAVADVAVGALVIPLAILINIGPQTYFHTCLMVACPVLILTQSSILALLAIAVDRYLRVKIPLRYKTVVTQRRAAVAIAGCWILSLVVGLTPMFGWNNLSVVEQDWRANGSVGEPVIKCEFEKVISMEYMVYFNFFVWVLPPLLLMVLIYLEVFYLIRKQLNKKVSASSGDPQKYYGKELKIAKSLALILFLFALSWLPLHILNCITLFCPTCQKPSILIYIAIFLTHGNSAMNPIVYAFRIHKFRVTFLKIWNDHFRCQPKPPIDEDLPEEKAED
Procedure, shortened: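 A1 competition binding with [3H]CCPA, 0.5 nM. Membranes: CHO cells expressing human A1, or rat brain cortex. Membranes preincubated 20 min with adenosine deaminase (2 U/mL per mg protein). Incubation 90 min at rt in 50 mM Tris-HCl pH 7.4 with 2.5% final DMSO. Nonspecific binding defined by 10 µM 2-chloroadenosine. GF/B filtration, scintillation counting.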

[3] = target: T3, Adenosine receptor A2a (Homo sapiens, UniProt P29274); assay: Displacement of [3H]MSX2 from human adenosine receptor A2A expressed in HEK293 cell membranes incubated for 30 mins by radioligand competition assay; set-up: species or system Cell membrane
T3 sequence (P29274 whole entry): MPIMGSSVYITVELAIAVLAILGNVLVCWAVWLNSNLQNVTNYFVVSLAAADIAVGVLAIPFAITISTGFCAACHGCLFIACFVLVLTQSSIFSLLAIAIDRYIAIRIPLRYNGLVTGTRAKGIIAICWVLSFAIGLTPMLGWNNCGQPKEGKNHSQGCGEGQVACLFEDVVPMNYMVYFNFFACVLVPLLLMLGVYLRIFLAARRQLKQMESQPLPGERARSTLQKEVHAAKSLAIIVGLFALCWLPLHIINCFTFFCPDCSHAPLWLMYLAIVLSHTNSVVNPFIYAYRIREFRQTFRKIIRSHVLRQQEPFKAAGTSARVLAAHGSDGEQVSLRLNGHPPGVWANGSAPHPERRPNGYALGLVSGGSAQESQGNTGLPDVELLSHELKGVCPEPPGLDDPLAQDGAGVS

[4] = target: T2, Adenosine receptor A1; assay: Displacement of [3H]DPCPX from rat brain cortical membrane A1AR in presence of 100 uM of GTP by scintillation counting analysis; assay type: cell membranes, Cortex, Cell membrane
[5] = target: Adenosine receptor A2a (Rattus norvegicus, UniProt P30543); assay: Displacement of [3H]MSX2 from adenosine receptor A2A in rat brain striatum membranes incubated for 30 mins by radioligand competition assay; assay type: cell membranes, Cell membrane
Adenosine receptor A2a (Rattus norvegicus, UniProt P30543), sequence (P30543 whole entry): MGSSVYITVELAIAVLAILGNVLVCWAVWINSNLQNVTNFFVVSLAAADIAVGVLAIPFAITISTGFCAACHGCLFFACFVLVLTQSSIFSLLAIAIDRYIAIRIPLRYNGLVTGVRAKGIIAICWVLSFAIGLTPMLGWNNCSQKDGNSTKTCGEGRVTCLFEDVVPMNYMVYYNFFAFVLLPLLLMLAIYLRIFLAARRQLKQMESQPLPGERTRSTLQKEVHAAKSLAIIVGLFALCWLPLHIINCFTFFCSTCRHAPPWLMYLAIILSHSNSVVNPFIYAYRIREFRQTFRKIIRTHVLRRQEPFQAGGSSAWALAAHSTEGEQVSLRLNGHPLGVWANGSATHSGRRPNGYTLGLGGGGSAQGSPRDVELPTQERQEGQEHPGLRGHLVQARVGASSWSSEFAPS

[6] = target: T4, Adenosine receptor A2b (Homo sapiens, UniProt P29275); assay: Displacement of [3H]PSB-603 from human adenosine receptor A2B expressed in CHO cell membranes incubated for 75 mins by radioligand competition assay; set-up: species or system Cell membrane
T4 sequence (P29275 whole entry): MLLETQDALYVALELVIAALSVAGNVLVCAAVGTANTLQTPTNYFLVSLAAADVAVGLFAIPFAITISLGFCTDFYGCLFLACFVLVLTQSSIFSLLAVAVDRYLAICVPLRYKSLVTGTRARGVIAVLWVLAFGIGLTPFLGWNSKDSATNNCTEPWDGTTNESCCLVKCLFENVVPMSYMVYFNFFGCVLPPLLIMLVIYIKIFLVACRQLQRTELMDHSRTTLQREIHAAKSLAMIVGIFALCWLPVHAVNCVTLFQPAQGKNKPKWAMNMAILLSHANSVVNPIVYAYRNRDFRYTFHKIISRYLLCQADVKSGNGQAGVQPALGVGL

[7] = target: T2, Adenosine receptor A1; assay: Displacement of [3H]DPCPX from rat brain cortical membrane A1AR in absence of GTP by scintillation counting analysis; assay type: cell membranes, Cortex, Cell membrane
[8] = target: T5, Adenosine receptor A3 (Homo sapiens) (UniProt P0DMS8); assay: Displacement of [3H]PSB-11 from human adenosine receptor A3 expressed in CHO cell membranes at 0.1 uM incubated for 60 mins by radioligand competition assay; conditions: Cell membrane, filed as antagonist, dose 0.1 µM
T5 sequence (whole entry): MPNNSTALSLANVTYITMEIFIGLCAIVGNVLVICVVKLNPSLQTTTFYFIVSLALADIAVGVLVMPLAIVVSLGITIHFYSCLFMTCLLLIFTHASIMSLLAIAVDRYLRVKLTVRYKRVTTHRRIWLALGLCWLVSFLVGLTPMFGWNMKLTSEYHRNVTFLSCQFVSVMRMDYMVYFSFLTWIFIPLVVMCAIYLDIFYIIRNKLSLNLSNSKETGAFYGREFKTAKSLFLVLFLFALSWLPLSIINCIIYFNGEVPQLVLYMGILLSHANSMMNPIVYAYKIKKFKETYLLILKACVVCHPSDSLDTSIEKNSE
Procedure, shortened: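 CHO membranes expressing human A3, [3H]PSB-11 0.5 nM. Nonspecific binding defined by 100 µM R-PIA. Adenosine deaminase preincubation 20 min, then 60 min at rt in 50 mM Tris-HCl pH 7.4 with 2.5% DMSO. Filtered on GF/B, scintillation counted.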

[9] = target: T3, Adenosine receptor A2a; assay: Displacement of [3H]MSX2 from human adenosine receptor A2A expressed in HEK293 cell membranes at 0.1 uM incubated for 30 mins by radioligand competition assay relative to control; conditions: Cell membrane, in the assay text read “at 1 uM” for “at 0.1 uM”
Procedure, shortened: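 A2A binding, [3H]MSX-2 1.0 nM. Membranes: rat brain striatum, or HEK293 cells expressing human A2A. Adenosine deaminase preincubation 20 min, then 30 min at rt in 50 mM Tris-HCl pH 7.4 with 2.5% DMSO. Nonspecific binding defined by 50 µM NECA. GF/B filtration, scintillation counting. Single-concentration percent inhibition, ≥3 experiments in duplicate or triplicate.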

pKi [1]: < 7.00
pKi [2]: 9.28
pKi [3]: < 6.00
pIC50 [4]: 10.12
pKi [5]: < 6.00
pKi [6]: < 7.00
pIC50 [7]: 10.12
inhibition [8]: 45%
inhibition [9]: 28%
SMILES: COc1ccc(C(=O)Nc2nc(-c3ccccc3)c(C(=O)c3ccc(C)cc3)s2)cc1

From ChEMBL document CHEMBL4680130, “Substituted 4-phenylthiazoles: Development of potent and selective A, A and dual A/A adenosine receptor antagonists” (Eur J Med Chem, 2020)
